PubChem BioAssay AID2247 (Johns Hopkins Ion Channel Center, 2010)
Among all 300,000 compounds or so, about 1,200 (0.4%) were called active.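 Rule for the calls: active = B-score over 3 SD under the library average, no early fluorescence shift, positive overall ratio signal; inactive = the rest.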 Only a selection was taken, and actives are over-represented in it overall.

biological target: Short transient receptor potential channel 4 (Mus musculus) (UniProt Q9QUQ5); experiment: inhibitors of mouse TRPC4 channel, primary screen, Fluo4 calcium, HEK293 TRPC4beta/mu-opioid cells (AID 2247); conditions: DAMGO-evoked Fluo4 calcium flux, at 10 µM; active compounds read low
How it was run: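 Signal: kinetic Fluo4 fluorescence imaging of calcium influx. Material: stable TRPC4beta/mu-opioid receptor HEK293 cells. Probe or stimulus: DAMGO in two steps, submaximal then maximal.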

Chain of Short transient receptor potential channel 4 (Mus musculus) (Q9QUQ5 whole entry, looked up): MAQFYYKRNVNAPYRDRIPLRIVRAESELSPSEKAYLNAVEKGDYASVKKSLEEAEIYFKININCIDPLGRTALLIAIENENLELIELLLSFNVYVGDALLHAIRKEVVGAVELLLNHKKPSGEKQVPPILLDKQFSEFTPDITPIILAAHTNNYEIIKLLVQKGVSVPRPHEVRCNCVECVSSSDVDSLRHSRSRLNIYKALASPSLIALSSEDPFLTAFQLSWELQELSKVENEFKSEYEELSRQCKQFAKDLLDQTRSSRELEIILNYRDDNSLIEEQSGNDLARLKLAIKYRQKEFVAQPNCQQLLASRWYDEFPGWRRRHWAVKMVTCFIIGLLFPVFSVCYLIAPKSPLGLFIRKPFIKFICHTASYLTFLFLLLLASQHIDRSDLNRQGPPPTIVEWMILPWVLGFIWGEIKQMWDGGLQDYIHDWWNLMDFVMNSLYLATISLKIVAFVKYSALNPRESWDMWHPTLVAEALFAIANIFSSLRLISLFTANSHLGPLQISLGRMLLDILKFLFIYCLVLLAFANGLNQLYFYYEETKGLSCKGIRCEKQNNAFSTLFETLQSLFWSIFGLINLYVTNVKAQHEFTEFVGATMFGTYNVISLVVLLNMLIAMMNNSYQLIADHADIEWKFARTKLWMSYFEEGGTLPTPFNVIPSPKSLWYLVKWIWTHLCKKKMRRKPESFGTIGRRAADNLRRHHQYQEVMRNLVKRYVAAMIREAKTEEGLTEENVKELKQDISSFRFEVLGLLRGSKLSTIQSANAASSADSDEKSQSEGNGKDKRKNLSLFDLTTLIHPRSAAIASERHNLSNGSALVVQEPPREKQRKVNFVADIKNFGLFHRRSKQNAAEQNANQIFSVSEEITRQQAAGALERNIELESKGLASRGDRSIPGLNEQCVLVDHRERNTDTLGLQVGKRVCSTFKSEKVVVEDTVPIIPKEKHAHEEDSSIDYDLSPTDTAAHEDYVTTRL

B-score, active:
COc1ccc(CN2CCCC(C(=O)c3ccc(Cl)cc3)C2)cc1Cn1cncn1 (stereo unspecified) -7
CCCc1cc(=O)[nH]c(SCC(=O)Nc2sc3c(c2C#N)CCCC3)n1 -6
O=[N+]([O-])c1cccc(Nc2c3ccccc3nc3ccccc23)c1 -7
OCC1(CCc2ccccc2)CCN(Cc2ccc3nsnc3c2)CC1 -7
COc1cc(CNC2CCCC2)c(Br)cc1OCc1ccccc1 -6
COc1cc(C(F)(F)F)nc2c(Br)c(C(C)(C)C)nn12 -6
O=C(CCN1CCc2ccccc2C(O)(c2ccccc2)C1)c1ccc2c(c1)OCCO2 (stereo unspecified) -7
O=C(c1cccc(C(=O)N2CCN(c3ccc(F)cc3)CC2)c1)N1CCN(c2ccc(F)cc2)CC1 -8
Cc1cccc2cc(CN(Cc3nnnn3Cc3ccccc3)C3CCCC3)c(=O)[nH]c12 -7
CN(C)c1cc(N)c2ccccc2n1 (tested in a mixture with another compound) -5
COc1ccc(CN2CCCC(CNC(=O)c3ccc(F)cc3)C2)cc1OC (stereo unspecified) -6
CCc1ccc(C(CNc2nc(C(F)(F)F)nc3ccccc23)N(C)C)cc1 (stereo unspecified) -7
CSc1ccc(/C=N\NC(=O)CC(=O)NC(C)C)cc1 -8
CC(C)n1c(NCc2c[nH]c3ccccc23)nc2ccccc21 -8
CC(C)(C)c1cc2cccnc2n1Cc1cccc(F)c1 -6

B-score, inactive:
CCc1nn(CCCC(=O)Nc2ccc(C)c(C)c2)c(=O)c2cc3occc3n12
NS(=O)(=O)c1ccc(NC(=S)Nc2ccc(Br)c(Cl)c2)cc1
Nc1cc(N)nc(SCc2cccc(F)c2)n1
O=S(=O)(O)Oc1c[nH]c2ccccc12
O=C(c1cc2cc(F)ccc2[nH]1)N1CCN(c2ccc(F)cc2)CC1
CC(=O)Nc1ccc(NC(=O)COc2ccccc2C(=O)Nc2cccc(Cl)c2Cl)cc1
CC(C)(C)NCc1cc(Br)ccc1OC1CCCC1
Cc1ccc(S(=O)(=O)N(CC(O)CN2CCCCC2)c2cccc([N+](=O)[O-])c2)cc1 (stereo unspecified)
C=C(C)COc1ccc(-c2n[nH]c(C)c2-c2ccccc2)c(O)c1
Cc1noc(C)c1COc1ccccc1C(=O)N(C)CC(=O)Nc1cccc(F)c1
CCC1CCCCN1S(=O)(=O)Cc1ccccc1Cl (stereo unspecified)
COc1ccc(Nc2cc(Sc3ccc(OC)cc3)ncn2)cc1
O=C(OCC(=O)N1CCCC1=O)c1cc(S(=O)(=O)N2CCOCC2)ccc1Cl
N#Cc1cccc(Nc2c3c(nc4ccccc24)CCCC3)c1
COc1ccc(N(CC(=O)Nc2cc(OC)cc(OC)c2)S(=O)(=O)c2c(C)n[nH]c2C)cc1
O=C(O)c1n[nH]nc1-c1ccccc1
O=C(Nc1cccc(S(=O)(=O)NC2=NCCC2)c1)C1CCCCC1
COc1ccc(-n2cc(CNC3CCOCC3)c(-c3cccc(F)c3)n2)cc1
COc1ccc(N(Cc2cc3ccc(C)cc3[nH]c2=O)S(=O)(=O)c2ccccc2)cc1
COn1c(-c2ccc(Cl)cc2Cl)nc2ncccc21
COc1cccc(CNc2nc(C(F)(F)F)nc3ccccc23)c1
Cc1cc(C)c(S(=O)(=O)NCC(c2ccc3c(c2)OCO3)N2CCOCC2)c(C)c1 (stereo unspecified)
CC(=O)NC1CC2CCCC(C1)N2CC(=O)Nc1ccccc1 (stereo unspecified)
CCc1ccc(NC(=O)CN2CCC(C(=O)c3ccc(OC)cc3)CC2)cc1
Clc1ccc(-c2ncc3ccccn23)c(Cl)c1
NS(=O)(=O)c1ccc(CCNc2nc(C(F)(F)F)nc3ccccc23)cc1
CCOc1ccc(C(=O)Nc2ccc(CN3CCOCC3)cc2)cc1Cl
COc1ccc(/C=N/Nc2ncnc3sc4c(c23)CCCC4)cc1O
CN1OC(COC(=O)c2ccc(Cl)cc2)CC1c1ccccc1 (stereo unspecified)
CCn1c(COc2cccc(OC)c2)nnc1SCC(=O)N1CCOCC1
Cc1sc(NC(=O)C2C3CCC(O3)C2C(=O)O)c(C(=O)OC(C)C)c1-c1ccc(Cl)cc1 (stereo unspecified)
COc1ccc(NC(=O)NC2CC3CCCC(C2)N3Cc2ccccc2)cc1 (stereo unspecified)
CN(Cc1ccccc1F)C(=O)C(Cc1ccccc1)NC(=O)c1ccccc1 (stereo unspecified)
CCOC(=O)/C(C#N)=C/c1cn(CCC(=O)O)nc1-c1ccc(Br)cc1
Cc1ccc(-n2c(C)cc(C(=O)CSc3nnc4ccccn34)c2C)cc1
CSc1ccc(/C=N/NC(=O)c2cccc(Cl)c2)cc1
COc1ccnc2c1c(=O)n(Cc1cccc(F)c1)c(=O)n2C
CC(C)n1c(-c2cccs2)nc2ccccc21
Cc1ccc(CN2CCC(n3nccc3NC(=O)CCCc3ccccc3)CC2)o1
COc1cc(CNC2CCCCC2)c(Br)cc1OC1CCCC1
COc1ccc(C(=O)N/N=c2\oc3ccccc3cc2C(N)=O)cc1
O=[N+]([O-])c1ccccc1S(=O)(=O)Nc1cccc2cccnc12
Cc1ccc(-c2csc(NCCc3nc4cc(Cl)c(Cl)cc4n3CCOCCO)n2)cc1
CC(c1ccccn1)N(C)C(=O)c1ccc2nc(Cc3cccc(Cl)c3)oc2c1 (stereo unspecified)
CCCCCCCCCOC1OC(CO)C(O)C(O)C1NC(C)=O (stereo unspecified)
Fc1ccccc1COc1cccc2cccnc12
COc1cc(CN2CCC(C(N)=O)CC2)ccc1OCc1ccccc1
COc1ccc(C(=O)C2CCCN(Cc3ccc4nonc4c3)C2)c(C)c1 (stereo unspecified)
O=C(c1cc(C(=O)N2CCN(c3ccc(F)cc3)CC2)cc([N+](=O)[O-])c1)N1CCN(c2ccc(F)cc2)CC1
Cc1cccc(-c2ncc(CN3CCC(CO)(CCCc4ccccc4)CC3)cn2)c1
CCCCc1nc(SCC(=O)Nc2nnc(C(C)C)s2)n[nH]1
N#C/C(=C/c1ccc(Cl)cc1)NC(=O)c1ccccc1
Cc1cccc(NS(=O)(=O)c2ccc(C)c(C(N)=O)c2)c1
CCN(CC)S(=O)(=O)c1ccc(Cl)c(C(=O)NCCN2CCOCC2)c1
Cn1c(=O)c2c(nc(OCc3cccnc3)n2Cc2ccccc2)n(C)c1=O
COc1ccc(-n2cc(CN(C)Cc3n[nH]c(=O)[nH]3)c(-c3cccc(F)c3)n2)cc1
Cc1onc(-c2c(Cl)cccc2Cl)c1C(=O)c1c[nH]c(C(=O)NC2CC2)c1
O=C(Nc1ccc(N2CCCCC2)cc1)c1cc(S(=O)(=O)N2CCOCC2)ccc1F
Cc1ccc(O)c(CNc2nc3ccccc3n2C)c1
Cn1c(=O)[nH]c(=O)c2c1nc(NCCCn1ccnc1)n2Cc1cccc(Br)c1
COc1ccc(C(=O)NC2CC(C)(C)Cc3c2cnn3-c2ccccc2)c(OC)c1 (stereo unspecified)
Nc1ccc(Cl)c(S(=O)(=O)Nc2ccccc2Cl)c1
Cc1c(Cl)c([N+](=O)[O-])nn1CC(=O)NCCCN1CCOCC1
Cc1c(CCOC(=O)CC23CC4CC(CC(C)(C4)C2)C3)sc[n+]1Cc1ccc([N+](=O)[O-])cc1
O=S(=O)(/C=C/c1ccccc1)N1CCNCC1
CN(C)CCN(C(=O)CN1C(=O)c2ccccc2C1=O)c1nc2cc3c(cc2s1)OCCO3
